According to ChEMBL document CHEMBL1137147, “Low molecular weight thrombin inhibitors with excellent potency, metabolic stability, and oral bioavailability” (Bioorg Med Chem Lett, 2004):

Experiments:
[1] = Percent free human plasma protein binding after administration of the compound; type: functional
Rattus norvegicus [2] = assay: Percent free rat plasma protein binding after administration of the compound; type: functional
[3] = Area under the curve in dog when administered 1 mg/kg perorally; type: ADME, organism-based, Canis lupus familiaris; design: dose 1 mg/kg, route oral; conditions: in vivo, po
Summary of the method: (§1)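 Amorphous TFA salts given orally at 1 mg/kg in 1% methocel to beagle dogs (n = 2). Blood sampled over 8 h post dose plus a final 24 h sample. Drug isolated from plasma by solid-phase extraction and quantified by LC–MS/MS against a standard curve. AUC and t1/2 derived from the concentration–time curve.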

Rattus norvegicus [4] = assay: Effect (10 ug/kg/min) on FeCl3 induced clot formation on carotid artery, expressed as no. of vessel occlusions out of 5 rats; type: functional
Summary of the method: (§2)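 Anesthetized rats given test compound by intravenous infusion at 10 µg/kg/min for 180 min. Topical FeCl3 applied to the carotid artery at 120 min post dose, then carotid blood flow monitored for 60 min. Result is the number of animals with occluded vessels (n = 5 or 6).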

[5] = Plasma half life in dog when administered 1 mg/kg perorally; type: ADME, organism-based, Canis lupus familiaris; design: dose 1 mg/kg, route oral; conditions: po; summary of the method: as §1
Prothrombin = Prothrombin (Homo sapiens, UniProt P00734); assay: Inhibition constant against human Thrombin
Rattus norvegicus [6] = assay: Effect (10 ug/kg/min) on FeCl3 induced clot formation on carotid artery, expressed as no. of vessel occlusions out of 6 rats; type: functional; summary of the method: as §2

Row | Compound | Activity [1] | Activity (Rattus norvegicus [2]) | AUC [3] | Activity (Rattus norvegicus [4]) | half-life [5] | Ki (Prothrombin) | Activity (Rattus norvegicus [6])
1 | NCc1ccc(Cl)cc1CNC(=O)[C@@H]1CCCN1C(=O)CO | 1% | 9% | 30 µM·h | 4 | 13 h | 0.5 nM | –
2 | CC(C)(C1CC1)[C@@H](O)C(=O)N1CC[C@H]1C(=O)NCc1cc(Cl)ccc1CN | 11% | 17% | 11 µM·h | 0 | 4.7 h | 3.7 nM | –
3 | C[C@](O)(C(=O)N1CCC[C@H]1C(=O)NCc1cc(Cl)ccc1CN)c1ccccc1 | – | – | 21 µM·h | – | 3.1 h | 4.7 nM | –
4 | NCc1ccc(Cl)cc1CNC(=O)[C@@H]1CCCN1C(=O)[C@@H](O)c1ccccc1 | – | – | – | – | – | 80 nM | –
5 | CC(C)(C)[C@@H](O)C(=O)N1CCC[C@H]1C(=O)NCc1cc(Cl)ccc1CN | 24% | 54% | 10 µM·h | – | 5.4 h | 2.1 nM | 0
6 | NCc1ccc(Cl)cc1CNC(=O)[C@@H]1CCCN1C(=O)[C@H](O)c1ccccc1 | – | – | 1.4 µM·h | – | 2 h | 0.9 nM | –
7 | CC(C)[C@@H](O)C(=O)N1CCC[C@H]1C(=O)NCc1cc(Cl)ccc1CN | 63% | 60% | 4.9 µM·h | – | 4.2 h | 5.6 nM | 2
8 | CC(C)(C)[C@@H](O)C(=O)N1CC[C@H]1C(=O)NCc1cc(Cl)ccc1CN | 21% | 26% | 3.5 µM·h | 0 | 3.4 h | 5 nM | –
9 | NCc1ccc(Cl)cc1CNC(=O)[C@@H]1CCCN1C(=O)[C@H](O)C1CCCCC1 | 4% | 36% | 1.7 µM·h | – | 2 h | 0.27 nM | 0
10 | C[C@@](O)(C(=O)N1CCC[C@H]1C(=O)NCc1cc(Cl)ccc1CN)c1ccccc1 | 15% | 24% | 14 µM·h | – | 3.4 h | 2.7 nM | 1
